For data set [1], the system named is RS4-11. In words: Induction of apoptosis in human RS4:11 cells after 24 to 48 hrs by Annexin V/propidium iodine-double staining-based flow cytometry. In kind it is functional, cell-based. The method, boiled down: (§1)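 Leukemia cells were treated for 24 h or 48 h at the indicated concentrations. They were then collected, washed in cold PBS and stained with Annexin V and propidium iodide. Apoptotic fraction was measured by flow cytometry.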

The target of data set [2] is Protein cereblon/Eukaryotic peptide chain release factor GTP-binding subunit ERF3A/Cullin-4A (Homo sapiens) (UniProt Q96SW2+Q13619+P15170). In words: Induction of Cereblon/Cullin 4A-mediated-GSPT1 degradation in human RS4:11 cells at 0.01 to 10 nM after 3 hrs by Western blot analysis. The format is cell-based. In general terms: In western blotting, separated proteins are transferred to a membrane and probed.

For data set [3], the system named is RS4-11. In words: Antitumor activity against human RS4:11 cells xenografted in SCID mouse assessed as induction of apoptosis by measuring PARP cleavage at 1 to 5 mg/kg, iv administered as single dose and measured at 1 to 24 hrs post dose by Western blot analysis. The format is functional, organism-based. The method, boiled down: (§2)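 SCID mice bearing subcutaneous RS4;11 tumors were given a single intravenous dose of 1 or 5 mg/kg. Tumors were harvested at 1, 6 and 24 h, two mice per time point. Tissue was ground in liquid nitrogen and lysed in CST buffer with protease inhibitors. 20 µg lysate per lane was probed for BRD2, BRD3, BRD4, c-Myc and cleaved PARP, with GAPDH as loading control.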

The target in data set [4] is T1, Protein cereblon/Bromodomain-containing protein 4/Cullin-4A (Homo sapiens) (UniProt O60885+Q96SW2+Q13619). In words: Protac activity at cereblon/cullin 4A/BRD4 in human RS4:11 cells assessed as BRD4 degradation at 0.5 nM after 3 hrs in presence of lenalidomide by Western blot analysis. In kind it is cell-based. The method, boiled down: (§3)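 RS4;11 cells were pre-treated for 2 h with DMSO, lenalidomide (10 μM), MLN4924 (1 μM) or MG-132 (20 μM). The degrader was then added at 0.5 nM for 3 h. Lysates were immunoblotted for BRD2, BRD3 and BRD4, with GAPDH as loading control.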

Data set [5] concerns the target T2, Protein cereblon/Bromodomain-containing protein 3/Cullin-4A (Homo sapiens) (UniProt Q15059+Q96SW2+Q13619). In words: Protac activity at cereblon/cullin 4A/BRD3 in human RS4:11 cells assessed as BRD3 degradation at 0.5 nM after 3 hrs in presence of neddylation inhibitor MLN4924 by Western blot analysis. The format is cell-based. The method, boiled down:
as §3

Data set [6] concerns RS4-11. In words: Induction of apoptosis in human RS4:11 cells at 0.1 nM after 48 hrs by Annexin V/propidium iodine-double staining-based flow cytometry relative to control. In kind it is functional. The method, boiled down: as §1
For orientation: A flow cytometer gives signals particle by particle.

The target of data set [7] is T2, Protein cereblon/Bromodomain-containing protein 3/Cullin-4A (Homo sapiens). In words: Protac activity at cereblon/cullin 4A/BRD3 in human RS4:11 cells assessed as BRD3 degradation at 0.5 nM after 3 hrs by Western blot analysis. The format is cell-based.
The nature of data set [8]: Drug uptake in kidney of SCID mouse xenografted with human RS4:11 cells at 5 mg/kg, iv measured at 6 hrs by LC-MS/MS analysis. In kind it is ADME, organism-based. The settings on record: in vivo, BLD = below limit of detection. The method, boiled down: (§4)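 Female SCID mice with RS4;11 tumors received a single 5 mg/kg intravenous dose in 20% PCP/80% PBS. Plasma (heparin) and tissues were taken at 1, 3 and 6 h, one mouse per time point in duplicate. Plasma was precipitated with acetonitrile containing internal standard. Tissues were homogenized 5:1 in 20% acetonitrile. Quantified by LC-MS/MS against spiked plasma standards (2–2000 ng/mL); values in ng/ml or ng/g.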
(A xenograft is tissue or cells of one species grown in another, often human tumour cells in immunodeficient mice.)

In data set [9] the test system is MOLM-13. In words: Growth inhibition of human MOLM13 cells after 96 hrs by CCK8 assay. As to conditions: MOLM-13, 96 h. The format is functional, cell-based.
Data set [10] relates to Mus musculus. In words: In vivo Protac activity at cereblon/cullin/BRD4 in tumor of human RS4:11 cells xenografted in SCID mouse assessed as reduction in BRD4 protein expression at 1 to 5 mg/kg, iv administered as single dose and measured at 24 hrs post dose by Western blot analysis. In kind it is functional, organism-based. The procedure, abridged:
as §2

Data set [11] addresses T1, Protein cereblon/Bromodomain-containing protein 4/Cullin-4A (Homo sapiens). In words: Protac activity at cereblon/cullin 4A/BRD4 in human RS4:11 cells assessed as BRD4 degradation at 0.5 nM after 3 hrs in presence of neddylation inhibitor MLN4924 by Western blot analysis. The format is cell-based. The method, boiled down:
as §3

Data set [12] deals with T3, Protein cereblon/Bromodomain-containing protein 2/Cullin-4A (Homo sapiens) (UniProt P25440+Q96SW2+Q13619). In words: Protac activity at cereblon/cullin 4A/BRD2 in human RS4:11 cells assessed as BRD2 degradation at 0.5 nM after 3 hrs by Western blot analysis. In kind it is cell-based.
Data set [13] in a line: Drug uptake in lungs of SCID mouse xenografted with human RS4:11 cells at 5 mg/kg, iv measured at 6 hrs by LC-MS/MS analysis. The format is ADME, organism-based, Lung. As to conditions: in vivo, BLD = below limit of detection. The procedure, abridged: as §4
The subject of data set [14] is Mus musculus. In words: In vivo Protac activity at cereblon/cullin/BRD3 in tumor of human RS4:11 cells xenografted in SCID mouse assessed as reduction in BRD3 protein expression at 1 to 5 mg/kg, iv administered as single dose and measured at 1 to 6 hrs post dose by Western blot analysis. In kind it is functional, organism-based. The method, boiled down:
as §2

Data set [15] in a line: Drug uptake in liver of SCID mouse xenografted with human RS4:11 cells at 5 mg/kg, iv measured at 6 hrs by LC-MS/MS analysis. In kind it is ADME, organism-based. As to conditions: in vivo, BLD = below limit of detection. The procedure, abridged: as §4
Data set [16] deals with T1, Protein cereblon/Bromodomain-containing protein 4/Cullin-4A (Homo sapiens). In words: Protac activity at cereblon/cullin 4A/BRD4 in human RS4:11 cells assessed as BRD4 degradation at 0.5 nM after 3 hrs by Western blot analysis. The format is cell-based.
Data set [17] is described as follows: Drug uptake in heart of SCID mouse xenografted with human RS4:11 cells at 5 mg/kg, iv measured at 6 hrs by LC-MS/MS analysis. The settings on record: in vivo, BLD = below limit of detection. In kind it is ADME, organism-based. The procedure, abridged:
as §4

Data set [18] in a line: Drug uptake in plasma of SCID mouse xenografted with human RS4:11 cells at 5 mg/kg, iv measured at 6 hrs by LC-MS/MS analysis. In kind it is ADME, organism-based. The settings on record: in vivo, BLD = below limit of detection. The method, boiled down: as §4
Data set [19] relates to RS4-11. In words: Induction apoptosis in human RS4:11 cells assessed as caspase-3 activation at 0.3 nM after 24 hrs by Western blot analysis. In kind it is functional, cell-based. The procedure, abridged: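 Cells (1.5–2×10^6/well) were treated for 24 h, washed in cold PBS and lysed in RIPA with protease inhibitors. 20 µg lysate was run on 4–20% or 4–12% gels and transferred to PVDF. Blots were probed for cleaved PARP and cleaved caspase 3, with GAPDH as loading control. Detection by ECL.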

Data set [20] can be described thus: Drug uptake in intestine of SCID mouse xenografted with human RS4:11 cells at 5 mg/kg, iv measured at 6 hrs by LC-MS/MS analysis. In kind it is ADME, organism-based. As to conditions: in vivo, BLD = below limit of detection. The procedure, abridged:
as §4

Data set [21] deals with T3, Protein cereblon/Bromodomain-containing protein 2/Cullin-4A (Homo sapiens). In words: Protac activity at cereblon/cullin 4A/BRD2 in human RS4:11 cells assessed as BRD2 degradation at 0.5 nM after 3 hrs in presence of neddylation inhibitor MLN4924 by Western blot analysis. The format is cell-based. The procedure, abridged:
as §3

For data set [22], the target named is T2, Protein cereblon/Bromodomain-containing protein 3/Cullin-4A (Homo sapiens). In words: Protac activity at cereblon/cullin 4A/BRD3 in human RS4:11 cells assessed as BRD3 degradation at 0.5 nM after 3 hrs in presence of lenalidomide by Western blot analysis. In kind it is cell-based. The procedure, abridged: as §3
The target of data set [23] is T3, Protein cereblon/Bromodomain-containing protein 2/Cullin-4A (Homo sapiens). In words: Protac activity at cereblon/cullin 4A/BRD2 in human RS4:11 cells assessed as BRD2 degradation at 0.5 nM after 3 hrs in presence of proteasome inhibitor MG132 by Western blot analysis. In kind it is cell-based. The method, boiled down:
as §3

Data set [24] has as its system MOLM-13. In words: Induction of apoptosis in human MOLM13 cells at 1 nM after 24 hrs by Annexin V/propidium iodine-double staining-based flow cytometry relative to control. The format is functional. The procedure, abridged:
as §1

The values below come from ChEMBL document CHEMBL4382197, “Discovery of QCA570 as an Exceptionally Potent and Efficacious Proteolysis Targeting Chimera (PROTAC) Degrader of the Bromodomain and Extra-Terminal (BET) Proteins Capable of Inducing Complete and Durable Tumor Regression” (J Med Chem, 2018).

pIC50: −log10 of the molar value. Calls of active or inactive are those of the source. The rule behind the calls is not given here. Bounds are passed on as bounds.

T2 sequence (Q13619 whole entry, looked up): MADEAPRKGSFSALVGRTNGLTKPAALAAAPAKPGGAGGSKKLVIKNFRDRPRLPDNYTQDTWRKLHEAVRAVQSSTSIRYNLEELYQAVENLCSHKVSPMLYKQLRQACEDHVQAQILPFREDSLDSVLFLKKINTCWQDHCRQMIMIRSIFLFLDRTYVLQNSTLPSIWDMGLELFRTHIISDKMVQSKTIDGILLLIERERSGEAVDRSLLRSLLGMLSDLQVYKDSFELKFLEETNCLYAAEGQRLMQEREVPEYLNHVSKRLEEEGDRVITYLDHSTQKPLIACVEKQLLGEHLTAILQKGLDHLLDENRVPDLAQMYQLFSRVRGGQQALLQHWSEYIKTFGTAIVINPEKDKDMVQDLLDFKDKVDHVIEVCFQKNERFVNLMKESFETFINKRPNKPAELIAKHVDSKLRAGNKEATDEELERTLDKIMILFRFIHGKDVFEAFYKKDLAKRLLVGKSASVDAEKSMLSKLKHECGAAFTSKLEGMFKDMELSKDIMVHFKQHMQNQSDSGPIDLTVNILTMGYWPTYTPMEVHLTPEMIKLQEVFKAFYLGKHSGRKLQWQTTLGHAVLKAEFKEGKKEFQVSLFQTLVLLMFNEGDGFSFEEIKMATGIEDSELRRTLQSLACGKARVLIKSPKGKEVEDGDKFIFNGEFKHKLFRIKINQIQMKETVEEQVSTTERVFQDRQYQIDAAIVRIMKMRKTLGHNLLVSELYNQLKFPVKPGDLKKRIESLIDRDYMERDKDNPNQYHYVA
T2 sequence (Q15059 whole entry, looked up): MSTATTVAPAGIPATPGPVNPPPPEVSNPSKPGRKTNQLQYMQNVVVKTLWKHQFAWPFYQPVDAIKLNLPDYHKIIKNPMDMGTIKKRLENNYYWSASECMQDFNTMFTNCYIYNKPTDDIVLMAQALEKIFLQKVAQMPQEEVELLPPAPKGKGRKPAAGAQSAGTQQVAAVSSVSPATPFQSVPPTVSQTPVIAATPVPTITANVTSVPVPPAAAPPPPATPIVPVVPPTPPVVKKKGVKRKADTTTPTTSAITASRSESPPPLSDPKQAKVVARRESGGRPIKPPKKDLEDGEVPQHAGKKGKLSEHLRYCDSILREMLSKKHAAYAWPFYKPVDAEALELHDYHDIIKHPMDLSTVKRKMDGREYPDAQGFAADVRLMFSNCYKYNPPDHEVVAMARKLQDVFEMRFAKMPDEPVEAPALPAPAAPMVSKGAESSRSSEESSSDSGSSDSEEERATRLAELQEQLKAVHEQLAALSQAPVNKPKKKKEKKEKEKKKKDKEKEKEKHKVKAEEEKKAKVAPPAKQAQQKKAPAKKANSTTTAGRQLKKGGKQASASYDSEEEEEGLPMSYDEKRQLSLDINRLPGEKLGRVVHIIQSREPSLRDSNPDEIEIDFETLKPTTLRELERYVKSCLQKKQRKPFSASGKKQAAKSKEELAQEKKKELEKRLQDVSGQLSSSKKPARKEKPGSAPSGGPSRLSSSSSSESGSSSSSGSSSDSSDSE
T2 sequence (Q96SW2 whole entry, looked up): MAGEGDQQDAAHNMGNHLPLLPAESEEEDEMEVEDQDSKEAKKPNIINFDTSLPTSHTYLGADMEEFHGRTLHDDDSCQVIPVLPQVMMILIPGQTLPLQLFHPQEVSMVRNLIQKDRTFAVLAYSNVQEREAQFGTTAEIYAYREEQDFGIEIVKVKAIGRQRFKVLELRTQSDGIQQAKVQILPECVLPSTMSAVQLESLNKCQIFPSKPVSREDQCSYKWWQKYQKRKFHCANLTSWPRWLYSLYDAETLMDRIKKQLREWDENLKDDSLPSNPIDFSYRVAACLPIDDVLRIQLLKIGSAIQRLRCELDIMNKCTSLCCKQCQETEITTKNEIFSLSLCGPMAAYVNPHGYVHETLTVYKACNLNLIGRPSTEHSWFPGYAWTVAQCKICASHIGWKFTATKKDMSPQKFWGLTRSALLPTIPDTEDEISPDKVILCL
T3 sequence (P25440 whole entry, looked up): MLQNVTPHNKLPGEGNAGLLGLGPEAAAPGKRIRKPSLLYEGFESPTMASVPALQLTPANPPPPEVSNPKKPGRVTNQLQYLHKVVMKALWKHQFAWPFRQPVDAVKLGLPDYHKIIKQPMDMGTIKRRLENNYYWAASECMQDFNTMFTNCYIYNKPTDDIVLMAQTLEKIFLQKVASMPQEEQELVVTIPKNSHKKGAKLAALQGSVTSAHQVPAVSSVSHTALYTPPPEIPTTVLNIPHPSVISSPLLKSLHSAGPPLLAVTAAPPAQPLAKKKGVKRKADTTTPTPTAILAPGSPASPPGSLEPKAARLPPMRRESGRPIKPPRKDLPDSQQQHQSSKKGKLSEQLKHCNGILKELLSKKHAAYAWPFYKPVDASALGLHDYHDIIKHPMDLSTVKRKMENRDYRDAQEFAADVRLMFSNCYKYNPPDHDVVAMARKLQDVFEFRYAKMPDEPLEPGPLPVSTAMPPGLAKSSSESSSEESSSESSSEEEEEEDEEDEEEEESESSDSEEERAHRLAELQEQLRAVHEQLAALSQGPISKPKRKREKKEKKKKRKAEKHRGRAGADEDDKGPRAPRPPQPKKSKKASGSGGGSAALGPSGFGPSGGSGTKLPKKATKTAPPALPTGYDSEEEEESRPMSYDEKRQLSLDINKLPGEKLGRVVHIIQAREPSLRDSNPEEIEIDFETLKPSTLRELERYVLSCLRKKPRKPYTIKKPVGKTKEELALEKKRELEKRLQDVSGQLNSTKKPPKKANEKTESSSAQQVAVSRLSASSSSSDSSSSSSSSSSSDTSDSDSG
T3 sequence (Q13619 whole entry, looked up): as the sequence (Q13619 whole entry, looked up) above
T3 sequence (Q96SW2 whole entry, looked up): as the sequence (Q96SW2 whole entry, looked up) above
Chain of Protein cereblon/Eukaryotic peptide chain release factor GTP-binding subunit ERF3A/Cullin-4A (Homo sapiens) (P15170 whole entry, looked up): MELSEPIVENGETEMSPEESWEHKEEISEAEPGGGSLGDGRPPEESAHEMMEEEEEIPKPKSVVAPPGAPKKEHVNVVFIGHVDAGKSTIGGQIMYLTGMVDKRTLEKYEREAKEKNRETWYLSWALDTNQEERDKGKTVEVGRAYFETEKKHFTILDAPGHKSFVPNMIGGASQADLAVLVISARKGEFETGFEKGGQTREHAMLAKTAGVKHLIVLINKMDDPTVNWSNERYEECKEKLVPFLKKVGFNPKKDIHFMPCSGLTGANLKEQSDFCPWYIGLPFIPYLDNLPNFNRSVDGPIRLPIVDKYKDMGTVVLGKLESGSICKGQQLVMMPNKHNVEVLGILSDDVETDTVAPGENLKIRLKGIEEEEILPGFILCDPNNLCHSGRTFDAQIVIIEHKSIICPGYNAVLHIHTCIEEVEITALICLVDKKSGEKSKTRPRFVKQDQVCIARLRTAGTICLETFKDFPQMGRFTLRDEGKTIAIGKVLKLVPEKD
Chain of Protein cereblon/Eukaryotic peptide chain release factor GTP-binding subunit ERF3A/Cullin-4A (Homo sapiens) (Q13619 whole entry, looked up): as the sequence (Q13619 whole entry, looked up) above
Chain of Protein cereblon/Eukaryotic peptide chain release factor GTP-binding subunit ERF3A/Cullin-4A (Homo sapiens) (Q96SW2 whole entry, looked up): as the sequence (Q96SW2 whole entry, looked up) above

A word on the pIC50: it is −log10 of the IC50, conventionally taken in molar units. A high value points to a low IC50. `Cc1nnc2n1Cc1sc(C#Cc3cnn(CCCC#Cc4cccc5c4CN(C4CCC(=O)NC4=O)C5=O)c3)c(Cc3ccccc3)c1OC2` (centres undefined): the values for the Activity result with RS4-11 [1], in the data set with RS4-11 [6] and with MOLM-13 [24] were “Dose-dependent effect”, >40% and >60%, respectively. In addition, the outcome (in [2]; in [4]; in data set [5]; in data set [11]; in the data set with RS4-11 [19]; in data set [21]) was inactive. For the same compound, the result in data set [22] and in data set [23] was inactive. Moreover, the outcome (in the data set on RS4-11 [3]; in data set [7]; with Mus musculus [10]; in data set [12]; in the data set with Mus musculus [14]; in data set [16]) was Active. Also, the Drug uptake result in data set [8], in data set [13], in data set [15], in data set [17] and in data set [20] was “Bld” throughout. This compound also gave a pIC50 in the data set on MOLM-13 [9] of 10.21. Besides, in data set [18], the Cp result is reported as “Bld”.
